# OX1R antag-1: antagonists of human orexin 1 receptor. 0.43% of 330,000 active. O43613. inhibition, % at 5 µM. CHO/OX1R cells, Fluo-8 calcium fluorescence, orexin A. AID 434989;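 active = inhibition above its plate's threshold, mean inhibition of all tested compounds on the plate plus 3 SD, cut at about 37% in these data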;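 note: 0% = orexin A challenge wells and 100% = SB-334867-A antagonist wells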
# GalR3 antag: antagonists of human GalR3. inhibition, % at 3 µM. 0.44% of 360,000 active. HEK293 GalR3-CNG cAMP membrane potential fluorescence; galR3 body fused to GalR1 C-terminus. O60755;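 active = inhibition above the screen-wide average plus 3 SD, cut at about 13% in these data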;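 note: forskolin and galanin both at EC90 stimulate the cells; cAMP rise reported by CNG channel membrane potential dye signal; 0% = forskolin plus galanin with DMSO and 100% = forskolin alone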
# CHO parental Ca: signal in parental CHO cells, OX1R antagonist counter-screen; parental CHO-K1, ATP-induced calcium, Fluo-8 fluorescence; 0.63% of 330,000 active; AID 463079; inhibition, % at 5.6 µM;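 active = inhibition above that plate's mean sample inhibition plus 3 SD, cut at about 26% in these data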;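 note: 0% = ATP-challenged DMSO wells and 100% = DMSO wells without ATP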
#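 Material: parental CHO cells / Compound: single nominal dose of 5.6 µM per compound / Signal: Fluo-8 fluorescence / Replicates: singlicate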
# OX1R antag-2: antagonists of human orexin 1 receptor (OX1R). inhibition, % at 6.6 µM. 1.8% of 330,000 active. O43613. OX1R-expressing cells, FRET antagonist read-out. AID 485270; in the data active = inhibition mostly above about 38%, no sharp cut-off; inactive = mostly below about 40%;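 note: 0% = agonist challenge alone and 100% = reference antagonist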
# TAAR1 agonist: human TAAR1 agonism; 0.99% of 360,000 active; AID 624467; Q96RJ0; activation, % at 3 µM; CHO RD-HGA16 TAAR1, Fluo-8 calcium fluorescence; vehicle wells 0%, saturating PEA agonist 100%;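 active = activation above the mean activation of all test compounds in the run plus 3 SD, cut at about 38% in these data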
# Target sequence (Q96RJ0 whole entry, looked up): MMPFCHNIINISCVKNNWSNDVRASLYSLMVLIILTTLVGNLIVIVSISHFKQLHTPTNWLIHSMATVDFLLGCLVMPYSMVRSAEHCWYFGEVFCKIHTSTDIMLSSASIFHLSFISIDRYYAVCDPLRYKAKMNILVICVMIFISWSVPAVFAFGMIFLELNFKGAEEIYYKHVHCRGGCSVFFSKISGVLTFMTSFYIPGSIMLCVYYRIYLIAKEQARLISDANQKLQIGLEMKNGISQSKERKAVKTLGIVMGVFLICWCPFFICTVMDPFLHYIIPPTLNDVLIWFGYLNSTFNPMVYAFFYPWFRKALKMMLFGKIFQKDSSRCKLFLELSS
#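 System: CHO-derived RD-HGA16 cells with stable Gα16 and human TAAR1 / Times: 17-24 h plating, Fluo-8 75 min 37 °C, 30 min RT / Technique: calcium-sensitive Fluo-8 signal, excitation 470-495, emission 515-575 nm / Measure: % activation relative to PEA EC100 response / Benchmarks: DMSO and PEA EC100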
# TAAR1 antagonist: antagonists of human TAAR1; inhibition, % at 3 µM; 1.5% of 360,000 active; Q96RJ0; CHO RD-HGA16 TAAR1, Fluo-8 calcium fluorescence, antagonist;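 active = inhibition above a per-plate cutoff, the mean inhibition of test compounds on that plate plus 3 SD, cut at about 49% in these data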;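 note: 0% = DMSO plus EC80 beta-PEA response and 100% = DMSO alone without agonist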
#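 Test system: RD-HGA16 CHO cells with stable hTAAR1 and Gα16 / Probe or stimulus: EC80 β-phenethylamine stimulus / Times: seeding 17-24 h prior, 75-min 37 °C, 30-min RT dye loading / Detection: Fluo-8 calcium-sensitive fluorescence / Read-out basis: % inhibition scaled between DMSO and EC80 PEA controls / Repeats: singlicate, one well per test compound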
# OX1R Ca confirm: confirmation of human orexin 1 receptor antagonists | shares compounds with OX1R antag-1 | CHO/OX1R cells, orexin A calcium Fluo-8 fluorescence | inhibition, % at 5 µM | 38% of 1,100 active; in the data active = inhibition above about 29%;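 note: 0% = agonist challenge alone and 100% = reference antagonist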
# CHO Ca triplic: signal in parental CHO cells, OX1R antagonist counter-screen; 9.3% of 1,100 active; inhibition, % at 5.6 µM; AID 492965; shares compounds with OX1R antag-1; parental CHO-K1, ATP-induced calcium, Fluo-8 fluorescence;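 active = inhibition above a per-plate limit, the mean inhibition of that plate's test compounds plus 3 SD, cut at about 25% in these data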;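 note: 0% = ATP challenge with DMSO and 100% = DMSO without ATP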
# OX1R HTRF confirm: confirmation of human orexin 1 receptor antagonists, HTRF format; shares compounds with OX1R antag-2; OX1R-expressing cells, HTRF antagonist assay; inhibition, % at 6.6 µM; 49% of 1,800 active; AID 492964; in the data active = inhibition above about 55%;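 note: CHO cells expressing OX1R stimulated with orexin A at about EC80; 0% = agonist challenge alone and 100% = reference antagonist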
# CHO-K1 HTRF: signal in parental CHO-K1 cells, OX1R antagonist counter-screen; inhibition, % at 6.6 µM; shares compounds with OX1R antag-2; HTRF counterscreen; 48% of 1,800 active; AID 493232; in the data active = inhibition above about 17%;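 note: 0% = agonist challenge with vehicle and 100% = vehicle alone without agonist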
# Numbers without * were called inactive; x = no result shown. In the library only some 4.3% were active in any assay of this set; here they are far more common.
SMILES,OX1R antag-1,GalR3 antag,CHO parental Ca,OX1R antag-2,TAAR1 agonist,TAAR1 antagonist,OX1R HTRF confirm,CHO-K1 HTRF,others
CN1CCN(c2ccc([N+](=O)[O-])c3cccnc23)CC1,-21,-10,-16,128*,6,2,43,64*,
COc1cc(O)cc2c1cc([N+](=O)[O-])c1c(C(=O)O)cc3c(c12)OCO3,-4,-6,-6,21,1,-13,x,x,
CCCCn1c(N)c(C(=O)OCC2CCCO2)c2nc3ccccc3nc21 (stereo not drawn),78*,x,-23,100*,x,x,34,14,OX1R Ca confirm=-3;CHO Ca triplic=-5
COc1ccc(C2N(c3cc(C)on3)C(=O)C3CCCN32)cc1 (stereo not drawn),20,1,1,4,9,-6,x,x,
CN(C)P1(N(C)C)=Nc2c(c(N)nn2C)C(c2ccccc2)=N1,89*,-4,-10,18,2,-38,x,x,OX1R Ca confirm=3;CHO Ca triplic=2
CCCCCCC[n+]1ccc(-c2cc[n+](CCCCCCC)cc2)cc1,-10,-3,-10,140*,-1,7,60*,91*,
COc1ccc(-n2c(O)c(/C=C/C=Nc3ccccc3)c(=O)[nH]c2=O)cc1,45*,-3,19,34,63*,33,x,x,OX1R Ca confirm=25;CHO Ca triplic=32*
CCc1nnc(NC(=O)CCc2nc(C3=CCN(C)CC3)no2)s1,-1,-2,-4,98*,4,9,14,11,
C[n+]1ccc(-c2ccccc2)c2ccccc21,4,-6,-1,96*,1,1,76*,84*,
CCC(c1nnnn1-c1ccc(OC)cc1)N1CCC(n2c(=O)[nH]c3ccccc32)CC1 (stereo not drawn),x,0,x,x,14,36,x,x,
Cc1ccc(N=Nc2c(O)[nH]c(=O)[nH]c2=O)c([N+](=O)[O-])c1,-8,1,-3,124*,-1,0,38,56*,
CC1CN=C(NC(C)c2ccccc2)S1 (stereo not drawn),-13,-3,-17,9,5,-6,x,x,
O=C1OC(c2ccc([N+](=O)[O-])cc2)=N/C1=C/N1CC2CC(C1)c1cccc(=O)n1C2 (stereo not drawn),-5,-3,-16,80*,10,-20,25,18*,
CCCCn1c(O)c(C(C)=NC(C)c2ccccc2)c(=O)[nH]c1=O (stereo not drawn),-30,1,-34,14,-2,5,x,x,
O=C1NC(=O)C(=Cc2ccc(Cl)cc2)C(=O)N1,x,-4,x,x,1,-16,x,x,
O=[N+]([O-])c1ccc(N2CCCC2)c2ccncc12,-16,-7,-3,87*,4,4,44,69*,
Cc1ccc(C)c(NP(=O)(Oc2ccccc2)Oc2ccccc2)c1,81*,-15,14,42*,8,80*,58*,13,OX1R Ca confirm=12;CHO Ca triplic=-14
COC(=O)C1=C(c2cccc(C#N)c2)C[C@@H]2CC[C@H]1N2C(=O)N1CCOCC1,-27,5,-12,-1,6,-25,x,x,
O=C(NCC1=C(c2cccc3ccccc23)C[C@@H]2CC[C@H]1N2Cc1ccco1)c1cccnc1,x,-3,x,x,1,-13,x,x,
COC(=O)C1=C(c2ccc(F)cc2OCc2ccccc2)C[C@@H]2CC[C@H]1N2C(=O)NCCOc1ccccc1Cl,56*,-6,-23,31,14,19,x,x,OX1R Ca confirm=19;CHO Ca triplic=-18
Cc1ccc(-n2c(O)c(C=NCCC3=CCCCC3)c(=O)[nH]c2=O)cc1,-30,0,-15,14,6,0,x,x,
Cc1ccc(-n2c(O)c(/C=C/C=Nc3ccccc3)c(=O)[nH]c2=O)cc1,5,-2,3,15,4,15,x,x,
CC(Cc1ccc(O)cc1)NCC(O)c1cc(O)cc(O)c1 (stereo not drawn),-5,x,-5,11,1,-20,x,x,
